Hits are enriched below; roughly 2.4% of the tested compounds scored in any of these assays.
Apaf-1 inh: inhibitors of human Apaf-1 apoptosome, primary screen, biochemical, DEVD-Rh110 fluorescence, uHTS | Apoptotic protease-activating factor 1 (Homo sapiens), O14727 | reconstituted apoptosome caspase-3 activity | actives 0.71% (n = 330,000) | inhibition, % at 20 µM | AID 489030, 2010; active = inhibition of at least 40% at 20 µM;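 also: plate controls were DMSO wells for no effect and DEVD-CHO caspase inhibitor wells for full effect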
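Material: cell-free apoptosome with Apaf-1, procaspase-3 and caspase-9; Buffer or medium: Hepes pH 7.5 with detergent and BSA; Reagent: cytochrome c trigger plus (Z-DEVD)2-Rh110 caspase-3 substrate; Times: compound with Apaf-1, dATP, procaspase-3 30 min, then 50 min reaction, room temperature; Technique: Rh110 fluorescence intensity.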
FID counter: compounds displacing fluorescent DNA intercalator, primary screen, artefact control for HCV NS3 helicase inhibitor project, biochemical, FID fluorescence. actives 0.17% (n = 290,000). DNA fluorescent intercalator displacement. inhibition, % at 7.9 µM; in the data active = inhibition above about 37%;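 also: 0% = vehicle and 100% = reference compound; higher means more ethidium bromide displaced from hairpin DNA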
ANO1 activ: TMEM16A chloride channel activators or potentiators, primary screen, cell-based, HTS. Anoctamin-1 (Mus musculus), Q8BHY3. HEK293 TMEM16A/YFP-H148Q/I152L, iodide quench fluorescence; stronger effect = lower value. B-score at 10 µM. actives 0.3% (n = 340,000). AID 623877, 2012;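 active = fluorescence-ratio B-score plate-corrected deviation score at least 3 library SD below zero, with starting fluorescence score within 5 deviations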;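 also: channel opened by trigger with iodide after compound preincubation; score built on the fluorescence ratio of max minus min over baseline; more negative score means more quench and so TMEM16A activation or potentiation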
Target sequence (Q8BHY3 whole entry, looked up): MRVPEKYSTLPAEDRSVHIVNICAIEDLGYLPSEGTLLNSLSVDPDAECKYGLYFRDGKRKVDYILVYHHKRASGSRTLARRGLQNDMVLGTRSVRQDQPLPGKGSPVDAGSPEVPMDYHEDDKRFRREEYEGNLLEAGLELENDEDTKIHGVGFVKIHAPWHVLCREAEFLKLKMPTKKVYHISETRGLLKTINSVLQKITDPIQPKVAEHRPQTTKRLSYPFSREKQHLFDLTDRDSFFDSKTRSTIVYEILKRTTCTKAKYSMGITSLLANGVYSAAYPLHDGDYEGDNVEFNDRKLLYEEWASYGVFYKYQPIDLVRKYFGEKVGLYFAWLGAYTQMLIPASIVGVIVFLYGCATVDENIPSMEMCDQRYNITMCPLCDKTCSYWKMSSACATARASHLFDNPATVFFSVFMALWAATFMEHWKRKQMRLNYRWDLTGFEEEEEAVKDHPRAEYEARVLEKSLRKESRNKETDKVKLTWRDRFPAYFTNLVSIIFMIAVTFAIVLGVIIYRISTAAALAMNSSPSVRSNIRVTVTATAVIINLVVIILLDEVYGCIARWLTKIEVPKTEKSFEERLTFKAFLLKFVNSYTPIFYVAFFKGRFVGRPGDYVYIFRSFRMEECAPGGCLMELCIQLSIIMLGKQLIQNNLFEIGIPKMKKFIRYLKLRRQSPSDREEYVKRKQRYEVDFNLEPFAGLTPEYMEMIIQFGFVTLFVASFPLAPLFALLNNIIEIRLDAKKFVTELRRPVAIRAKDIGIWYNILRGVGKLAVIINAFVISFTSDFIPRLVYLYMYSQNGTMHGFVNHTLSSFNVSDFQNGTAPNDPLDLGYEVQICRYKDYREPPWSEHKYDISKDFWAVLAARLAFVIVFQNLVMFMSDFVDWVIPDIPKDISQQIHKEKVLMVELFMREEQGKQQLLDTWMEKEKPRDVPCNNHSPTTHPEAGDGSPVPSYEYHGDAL
UBC13 inh: UBC13 polyubiquitin chain formation inhibitors, primary screen, biochemical, TR-FRET, uHTS; Ubiquitin-conjugating enzyme E2 N (Homo sapiens), P61088; inhibition, % at 20 µM; actives 0.47% (n = 330,000); AID 485273, 2010; in the data active = inhibition above about 45%, passing the limit was not always enough; inconclusive = no clear call, values can overlap the other calls
ANO1 block: TMEM16A chloride channel inhibitors, primary screen, cell-based, HTS | Anoctamin-1 (Mus musculus), Q8BHY3 | HEK293 TMEM16A/YFP iodide influx fluorescence, ionomycin | normalized B-score (activity score, 25-100; higher = stronger inhibition) at 10 µM | actives 1.2% (n = 310,000) | AID 588511, 2011;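 active = ratio plate-corrected score three or more library SD toward inhibition, starting fluorescence score within five deviations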;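 also: score derived from kinetic fluorescence span divided by baseline fluorescence per well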
* = called active by the depositor; i = inactive; ? = inconclusive; . = no result given.

SMILES | Apaf-1 inh | FID counter | ANO1 activ | UBC13 inh | ANO1 block
O=C(Nc1ccc2c(c1)OCO2)C1CC(c2ccc(Cl)cc2)=NO1 (configuration not stated) | -1 | -1 | i | 4 | 100*
COc1cc(CN2CCC(CO)(Cc3cccc(C(F)(F)F)c3)CC2)ccc1F | -22 | 31 | i | 28 | i
CC(C)C(=O)N1CCN(c2ccc(NC(=O)c3ccc4c(c3)OCCO4)cc2Cl)CC1 | -10 | -3 | i | 5 | 100*
O=C(O)CCNc1nc(-c2ccccc2)nc2ccccc12 | -10 | -3 | i | 5 | i
CC1CC(CCC(=O)NC(=S)Nc2ccc(S(N)(=O)=O)cc2)C(=O)O1 (configuration not stated) | 8 | -4 | -4.7* | 3 | i
C#CCOCCOCCOCCNc1nc(N2CCN(C(=O)CCCCCCCCCCNC(=O)[C@H](CCC(=O)O)n3cc(CCCCCN)nn3)CC2)nc(N2CCN(C(=O)CCCCCCCCCCNC(=O)[C@@H]([C@H](C)O)n3cc(C)nn3)CC2)n1 | 51* | . | i | 41 | i
CCS(=O)(=O)n1nc(-c2ccc(Cl)cc2)nc1SCc1ccccc1 | 26 | 0 | . | -5 | 25*
O=C(NNc1nc(N2CCOCC2)nc(N2CCOCC2)n1)Nc1ccc(Cl)cc1 | -7 | -1 | . | -1 | i
Cc1ccc(NC2=CC(=O)C(=O)c3ccccc32)c(C)c1 | 87* | . | i | -172 | .
O=C(c1cc(N2C(=O)C3C4CCC(C4)C3C2=O)ccc1Cl)N1CCN(c2ccccc2F)CC1 (configuration not stated) | 8 | -4 | i | -9 | i
O=C(c1ccc(COc2ccc(Cl)cc2)o1)N1CCN(Cc2ccc3c(c2)OCO3)CC1 | 19 | -10 | i | 9 | 25*
O=C(N/N=C/c1sc(N2CCOCC2)nc1-c1ccccc1)c1ccccc1Cl | 17 | -1 | i | 5 | i
CCCCCCN(C(=O)CCCCCN1C(=O)NC(c2ccc(-c3ccccc3)cc2)C(C(=O)OCc2ccccc2)=C1C)C(C(=O)NCCCC)c1ccc(-c2ccccc2)cc1 (configuration not stated) | 7 | . | . | 2 | .
CCOC(=O)N1CCN(C(=O)/C(=C/c2ccc(Br)cc2)NC(=O)c2ccc(OC)cc2)CC1 | 3 | -45 | i | 15 | i
O=C1NC(=O)C(c2ccccc2)N1 (configuration not stated) | . | . | i | . | .
Cc1nn(CC(=O)NCCCN2CCN(Cc3ccccc3)CC2)c(=O)c2cc(-c3ccccc3)nn12 | 9 | 19 | i | 24 | i
c1ccc2c(c1)nc(N1CCOCC1)c1ccccc12 | 1 | -22 | i | 14 | i
COc1ccc(-c2n(Cc3ccccc3)c3ccccc3[n+]2Cc2ccccc2)cc1 | -2 | 6 | i | 14 | 25*
O=C1OC(Nc2cc(Br)cc3cccnc23)c2ccccc21 (configuration not stated) | 97* | -2 | i | -62 | i
O=C(COC(=O)CC(c1ccccc1)c1ccccc1)Nc1cccc(F)c1 | 12 | -16 | i | -4 | i
CCOC(=O)c1cnn(-c2sc(C(=O)OCC)c(C)c2C(=O)OCC)c1N | 2 | -7 | i | -4 | 100*
CCN(C(=O)Cn1nc(C)c([N+](=O)[O-])c1C)C1CCS(=O)(=O)C1 (configuration not stated) | 2 | . | i | -7 | i
Cc1cccc(C)c1NC(=O)CNC(=O)C(C)N(C)CC(=O)Nc1ccc(F)cc1 (configuration not stated) | 0 | . | i | 2 | .
CCOc1cc(C(=O)CCC(=O)OCC(=O)NC(=O)NCC(C)C)ccc1O | -8 | -34 | i | 7 | i
CCN(c1cccc(C)c1)S(=O)(=O)c1cc(CN2C(=O)c3cccnc3C2=O)ccc1OC | -1 | -49 | i | -9 | i
SMILES | Apaf-1 inh | FID counter | ANO1 activ | UBC13 inh | ANO1 block
CCN(CC(=O)Nc1ccc(N2CCOCC2)cc1)C(=O)c1ccc(C(F)(F)F)cc1 | 10 | 1 | i | 4 | i
CCCCNc1c(-c2ccc(SC(C)CC)cc2)nc2ccccn12 (configuration not stated) | 32 | . | i | 36 | 100*
CC(C)CN1C(=S)SC(C)(C)C1n1oc(=O)n(-c2ccc(Cl)cc2)c1=O (configuration not stated) | 12 | 1 | i | 4 | 100*
Cc1c(C(=O)OCC(=O)Nc2ccc(C(N)=O)cc2)cccc1[N+](=O)[O-] | -11 | 2 | i | 4 | i
CCOc1ccc(Br)cc1/C(C)=N\NC1=NCCN1 | 0 | 13 | i | 12 | 100*
Cc1cc(Nc2ccccc2)nn1C(=O)c1ccccc1 | -2 | -1 | i | ? | 25*
O=C(NC(C(=O)N/N=C/c1cccnc1)c1n[nH]c(=O)c2ccccc12)c1ccccc1 (configuration not stated) | -1 | -16 | -6.4* | -10 | i
CC(NCC(O)COc1ccc2ccccc2c1)c1ccccc1 (configuration not stated) | 8 | 20 | i | 9 | i
O=c1ccc(Oc2nc(N3CCOCC3)nc(N3CCOCC3)n2)n[nH]1 | -6 | -2 | i | -4 | i
CCC(C)N(C(=O)COC(=O)c1cc([N+](=O)[O-])ccc1N1CCOCC1)C1CCS(=O)(=O)C1 (configuration not stated) | 78* | . | i | -13 | i
CCCCC(O)(CCN1CCOCC1)c1ccc(Cl)cc1 (configuration not stated) | -10 | 49* | i | 8 | i
Cc1cc(/C=N/n2c(COc3ccccc3C)nc3ccccc3c2=O)c(O)c([N+](=O)[O-])c1 | -2 | -6 | i | -117 | 100*
CCN1CCN(C(=O)C(Cc2ccccc2)NC(=O)c2ccc(Cl)c(S(=O)(=O)N(C)C)c2)CC1 (configuration not stated) | 3 | . | -46* | 5 | .
Cc1occc1C(=O)NNC(=O)Nc1ccc(F)cc1F | -12 | 2 | i | 7 | i
C/C(=N\NC(=S)NCc1ccccc1)c1ccc2c(c1)OCCO2 | 16 | -15 | i | 5 | 25*
COc1ccc(Cc2nc(C(=O)Nc3ccc(Cl)cc3)cs2)cc1 | 13 | -5 | i | -1 | 100*
COc1cccc(NC(=O)c2cccc(N3C(=O)C4C5C=CC(C5)C4C3=O)c2)c1 (configuration not stated) | -8 | -15 | i | 0 | 25*
COc1ccc(C(=O)Nc2ccccc2)cc1NC(=O)c1ccc([N+](=O)[O-])cc1 | 12 | 2 | -7.2* | -7 | i
NC(=O)COC(=O)/C=C/c1cccc(Br)c1 | 2 | -5 | i | 2 | i
CNC[C@@H](C)NC[C@@H](Cc1ccccc1)NCCc1ccccc1 | 1 | 17 | i | 6 | i
COc1ccc(S(=O)(=O)N2CCCCCC2)cc1C(=O)OCC(=O)NC(C)(C)C | 3 | -29 | -4.7* | -9 | i
CC(C)c1ccc(NC(=O)c2ccc3c(c2)C(=O)N(Cc2cccnc2)C3=O)cc1 | 8 | -15 | i | -3 | i
CCOC(=O)CSC1=C(C#N)C(=O)NC(c2ccc(OC)cc2)S1 (configuration not stated) | -6 | 2 | i | 2 | i
COC(=O)c1ccc(C(=O)N2CCCC(Nc3ccc(C(C)C)cc3)C2)cc1 (configuration not stated) | 9 | -32 | i | -5 | i

Compound activity (PubChem)
